Results: ChEMBL document CHEMBL1671691 (Antimicrob Agents Chemother, 2010)

System: Influenza A virus
Assay: Antiviral activity against adamantane-, oseltamivir-, zanamivir-susceptible Influenza A virus (A/Georgia/17/2006(H1N1)) infected in MDCK cells assessed as inhibition of viral replication after 3 days by microscopic analysis using crystal violet stain
Assay type: functional, organism-based
Details: 72 h
How it was run: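 Confluent MDCK-ATCC monolayers infected with virus diluted to give 15–45 plaques/well. Adsorption 1 h at 37°C without drug, then washed. Overlaid with 0.8% agarose in MEM containing drug plus TPCK-trypsin: 3 μg/ml for seasonal viruses, 2 μg/ml for 2009 A(H1N1). Incubated 3 days at 37°C, 5% CO2. Ethanol-fixed, crystal violet-stained, plaques counted. EC50 by curve fit; duplicates on three occasions, mean ± SD.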

NC(=O)c1ncn([C@@H]2O[C@H](CO)[C@@H](O)[C@H]2O)n1 [RIBAVIRIN]
EC50: 4.92 µM
